Measured values gathered from unrelated publications.
Lines come from different studies, so protocols differ.
Read-out: enzyme activity
Action: inhibitor
rep papain-like protease: Replicase polyprotein 1ab, papain-like protease (rep, Severe acute respiratory syndrome coronavirus 2, UniProt P0DTD1)
rep main protease: Replicase polyprotein 1ab, main protease (rep, Severe acute respiratory syndrome coronavirus 2, UniProt P0DTD1)

COc1cc(C[C@@H](C)[C@@H](C)Cc2cc(O)c(OC)c(OC)c2)cc(O)c1OC
inhibition (rep papain-like protease; FRET; 8 µM): 51.4%

O=C(O)[C@H]1O[C@@H](Oc2cc3oc(-c4ccccc4)cc(=O)c3c(O)c2O)[C@H](O)[C@@H](O)[C@@H]1O
inhibition (rep main protease; 10 µM): 68.9%

O=C(O)c1cc(O)c2c(c1)[C@H]([C@H]1c3cc(C(=O)O)cc(O)c3C(=O)c3c(O[C@@H]4O[C@H](CO)[C@@H](O)[C@H](O)[C@H]4O)cccc31)c1cccc(O[C@@H]3O[C@H](CO)[C@@H](O)[C@H](O)[C@H]3O)c1C2=O
inhibition (rep main protease; 20 µM): 100%

Cc1cc(NC(=O)c2cc3c(=O)n4cccc(C)c4nc3n2C)ccc1Br
inhibition (rep main protease; 10 µM): 30%

O=c1n(-c2ccc(F)cc2)nc2n1CCCN2
inhibition (rep main protease; 20 µM): 10.2%

CC[C@@H](C)[C@@H](NC(=O)[C@@H](CCC(=O)O)NC(=O)[C@H](NC(=O)[C@@H](CCC(N)=O)NC(=O)[C@H]1CCCN1C(=O)[C@@H](CCC(N)=O)NC(=O)[C@@H](Cc1c[nH]c2ccccc12)NC(C)=O)C(C)C)C(=O)N[C@H](CO)C(=O)N[C@H](CCC(N)=O)C(=O)N[C@H](CO)C(=O)N1CCC[C@@H]1C(=O)N[C@H](Cc1c[nH]c2ccccc12)C(=O)N[C@H](CO)C(=O)N[C@H](Cc1c[nH]cn1)C(=O)N1CCC[C@@H]1C(=O)N[C@H](CO)C(=O)N[C@H](CCCNC(=N)N)C(N)=O
inhibition (rep main protease; fluorescence; 140 µM): 100%

COc1c(O)cc(O)c2c(=O)cc(-c3ccccc3)oc12
inhibition (rep main protease; 100 µM): 3.6%

Cc1ccc2nc(Cl)c(/C=N/NC(=O)c3ccncc3)cc2c1
inhibition (rep papain-like protease; 10 µM): 9.2%

CC1=CC(=O)c2c(O)cccc2C1=O
inhibition (rep main protease; 10 µM): 7.7%

CC1(C)C=Cc2c(ccc3c2OC[C@@H](c2ccc(O)cc2O)C3)O1
inhibition (rep main protease; 8 µM): 17.4%

O=C(/C=C/c1ccc(O)c(O)c1)OC1CC(OC(=O)/C=C/c2ccc(O)c(O)c2)(C(=O)O)CC(O)C1O (centres unmarked)
inhibition (rep main protease; 10 µM): 27.8%

COc1cc(C)cc2c1C(=O)C=CC2=O
inhibition (rep main protease; 1 µM): 75.6%

O=C(NCc1cccnc1)Nc1csc([N+](=O)[O-])c1
inhibition (rep main protease; 20 µM): 4.45%

C/C=C1\C(OC2OC(CO)C(O)C(O)C2O)OC=C(C(=O)OC)C1CC(=O)OCCc1ccc(O)c(O)c1 (centres unmarked)
inhibition (rep main protease; 20 µM): 93.8%

Cn1c(C(=O)Nc2ccc3c(c2)OCCO3)cc2c(=O)n3ccccc3nc21
inhibition (rep main protease; 100 µM): 71%

O=c1oc2c(O)c(O)cc3c(=O)oc4c(O)c(O)cc1c4c23
inhibition (rep main protease; FRET; 10 µM, 10 min): > 50%

COc1ccc(OC)c2c1C(=O)C=CC2=O
inhibition (rep main protease; 1 µM): 75.1%

Cn1c(=O)n(C)c2cc(CNc3ccc4c(c3)OCO4)ccc21
inhibition (rep main protease; 20 µM): 22.3%

C[C@]1(C(=O)NC[C@H](NC(=O)c2cncc3[nH]ccc23)c2ccc3ccccc3c2)CCNC1=O
inhibition (rep main protease; 5 µM): 13.7%

O=C(Oc1cncc(Cl)c1)c1ccc2[nH]c3c(c2c1)CCCC3
inhibition (rep main protease; fluorescence; 10 µM, pH 7.2): 100%

C/N=c1\nc(-c2ccccc2)n(-c2ccccc2)s1
inhibition (rep main protease; 0.1 µM): 16.4%

Cc1ccc2nc(Cl)c(/C=N/c3cccc([N+](=O)[O-])c3)cc2c1
inhibition (rep papain-like protease; 10 µM): 5.3%

CCc1ccc(NC(=O)c2cc3c(=O)n4ccccc4nc3n2C)cc1
inhibition (rep main protease; 100 µM): 49%
